Measurements from ChEMBL document CHEMBL3045304, “Sesquiterpene lactones with potential use as natural herbicide models. 2. guaianolides” (2000).
Activity calls are given as the source filed them. The calls are words filed in the database; no cut-off is given here.

Key:
Lepidium sativum [1] = assay: Inhibition of germination of Lepidium sativum at 0.1 mM or 1 mM after 4 days relative to untreated control
Allium cepa [2] = assay: Stimulation of hypocotyl length of Allium cepa cv. Valenciana (onion) at 0.1 mM or 1 mM after 7 days relative to untreated control
Allium cepa [3] = assay: Inhibition of germination of Allium cepa cv. Valenciana (onion) at 0.1 mM or 1 mM after 5 days relative to untreated control; format: functional
Solanum lycopersicum [4] = assay: Stimulation of hypocotyl length of Solanum lycopersicum cv. Tres Cantos (tomato) at 0.1 mM or 1 mM after 5 days relative to untreated control; format: functional
How it was run: (§1)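 Lettuce and tomato seeds, 25 per dish on filter paper, received 5 mL test solution. Incubation was 5 days in the dark at 25 °C, with four replicates per concentration. Solutions were made at 10^-3 or 10^-4 M in 10 mM MES, diluted serially, and adjusted to pH 6.0. Parallel controls were run. Results are % difference from control.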

Solanum lycopersicum [5] = assay: Stimulation of germination of Solanum lycopersicum cv. Tres Cantos (tomato) at 0.1 mM or 1 mM after 5 days relative to untreated control; format: functional
How it was run: as §1

Solanum lycopersicum [6] = assay: Inhibition of germination of Solanum lycopersicum cv. Tres Cantos (tomato) at 0.1 mM or 1 mM after 5 days relative to untreated control; format: functional
How it was run: as §1

Allium cepa [7] = assay: Stimulation of germination of Allium cepa cv. Valenciana (onion) at 0.1 mM or 1 mM after 5 days relative to untreated control; format: functional
Lactuca sativa [8] = assay: Inhibition of germination of Lactuca sativa cv. Roman (lettuce) at 0.1 mM or 1 mM after 5 days relative to untreated control; format: functional
How it was run: as §1

Lactuca sativa [9] = assay: Stimulation of root length of Lactuca sativa cv. Roman (lettuce) at 0.1 mM or 1 mM after 5 days relative to untreated control; format: functional
How it was run: as §1

Solanum lycopersicum [10] = assay: Inhibition of hypocotyl length of Solanum lycopersicum cv. Tres Cantos (tomato) at 0.1 mM or 1 mM after 5 days relative to untreated control; format: functional
How it was run: as §1

Solanum lycopersicum [11] = assay: Inhibition of root length of Solanum lycopersicum cv. Tres Cantos (tomato) at 0.1 mM or 1 mM after 5 days relative to untreated control; format: functional
How it was run: as §1

Triticum aestivum [12] = assay: Inhibition of root length of Triticum aestivum cv. Cortex (wheat) at 0.1 mM or 1 mM after 5 days relative to untreated control; format: functional
How it was run: (§2)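 Wheat: 10 seeds per dish on filter paper with 5 mL test solution, 5 days in the dark at 25 °C, 10 replicates per concentration. Stock test solutions were 10^-3 or 10^-4 M in 10 mM MES, with lower levels made by dilution, all at pH 6.0. Parallel controls were run. Output is % difference from control.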

Allium cepa [13] = assay: Inhibition of hypocotyl length of Allium cepa cv. Valenciana (onion) at 0.1 mM or 1 mM after 7 days relative to untreated control
Solanum lycopersicum [14] = assay: Stimulation of root length of Solanum lycopersicum cv. Tres Cantos (tomato) at 0.1 mM or 1 mM after 5 days relative to untreated control; format: functional
How it was run: as §1

Lactuca sativa [15] = assay: Stimulation of germination of Lactuca sativa cv. Roman (lettuce) at 0.1 mM or 1 mM after 5 days relative to untreated control; format: functional
How it was run: as §1

Lepidium sativum [16] = assay: Inhibition of root length of Lepidium sativum at 0.1 mM or 1 mM after 4 days relative to untreated control
Lactuca sativa [17] = assay: Inhibition of hypocotyl length of Lactuca sativa cv. Roman (lettuce) at 0.1 mM or 1 mM after 5 days relative to untreated control; format: functional
How it was run: as §1

Allium cepa [18] = assay: Stimulation of root length of Allium cepa cv. Valenciana (onion) at 0.1 mM or 1 mM after 7 days relative to untreated control
Triticum aestivum [19] = assay: Inhibition of germination of Triticum aestivum cv. Cortex (wheat) at 0.1 mM or 1 mM after 5 days relative to untreated control; format: functional
How it was run: as §2

Lactuca sativa [20] = assay: Inhibition of root length of Lactuca sativa cv. Roman (lettuce) at 0.1 mM or 1 mM after 5 days relative to untreated control; format: functional
How it was run: as §1

Lepidium sativum [21] = assay: Stimulation of root length of Lepidium sativum at 0.1 mM or 1 mM after 5 days relative to untreated control; format: functional
Lactuca sativa [22] = assay: Stimulation of hypocotyl length of Lactuca sativa cv. Roman (lettuce) at 0.1 mM or 1 mM after 5 days relative to untreated control; format: functional
How it was run: as §1

Triticum aestivum [23] = assay: Stimulation of root length of Triticum aestivum cv. Cortex (wheat) at 0.1 mM or 1 mM after 5 days relative to untreated control; format: functional
How it was run: as §2

Triticum aestivum [24] = assay: Stimulation of germination of Triticum aestivum cv. Cortex (wheat) at 0.1 mM or 1 mM after 5 days relative to untreated control; format: functional
How it was run: as §2

Allium cepa [25] = assay: Inhibition of root length of Allium cepa cv. Valenciana (onion) at 0.1 mM or 1 mM after 5 days relative to untreated control; format: functional
Lepidium sativum [26] = assay: Stimulation of hypocotyl length of Lepidium sativum at 0.1 mM or 1 mM after 5 days relative to untreated control; format: functional
Lepidium sativum [27] = assay: Inhibition of hypocotyl length of Lepidium sativum at 0.1 mM or 1 mM after 5 days relative to untreated control; format: functional
Triticum aestivum [28] = assay: Inhibition of hypocotyl length of Triticum aestivum cv. Cortex (wheat) at 0.1 mM or 1 mM after 5 days relative to untreated control; format: functional
How it was run: as §2

Triticum aestivum [29] = assay: Stimulation of hypocotyl length of Triticum aestivum cv. Cortex (wheat) at 0.1 mM or 1 mM after 5 days relative to untreated control; format: functional
How it was run: as §2

Row | SMILES | Activity (Lepidium sativum [1]) | inhibition (Lepidium sativum [1]) | Activity (Allium cepa [2]) | inhibition (Allium cepa [3]) | Activity (Solanum lycopersicum [4]) | Activity (Solanum lycopersicum [5]) | Activity (Allium cepa [7]) | inhibition (Lactuca sativa [8]) | Activity (Lactuca sativa [9]) | inhibition (Solanum lycopersicum [10]) | inhibition (Allium cepa [13]) | Activity (Solanum lycopersicum [14]) | Activity (Lactuca sativa [15]) | inhibition (Lepidium sativum [16]) | inhibition (INH) (Lactuca sativa [17]) [%] | Activity (Allium cepa [18]) | Activity (Lepidium sativum [21]) | Activity (Lactuca sativa [22]) [%] | Activity (Triticum aestivum [23]) | Activity (Triticum aestivum [24]) | further results
1 | C=C1C(=O)O[C@H]2[C@H]1C[C@@H](O)C(=C)[C@@H]1C[C@@H](O)C(=C)[C@@]12O | inactive | inactive | inactive | inactive | inactive | <20% | inactive | inactive | 20% | inactive | inactive | inactive | inactive | inactive | <20 | inactive | inactive | <20 | 20% | inactive | inhibition (INH) (Solanum lycopersicum [6]): <20%; inhibition (Solanum lycopersicum [11]): inactive; inhibition (INH) (Triticum aestivum [12]): 20%; inhibition (Triticum aestivum [19]): inactive; inhibition (INH) (Lactuca sativa [20]): 20%; inhibition (Allium cepa [25]): inactive; Activity (Lepidium sativum [26]): inactive; inhibition (Lepidium sativum [27]): inactive; inhibition (INH) (Triticum aestivum [28]): 20%; Activity (Triticum aestivum [29]): 20%
2 | C=C1CC[C@H]2C(=C)CC[C@@H]3[C@H](OC(=O)[C@]3(O)CO)[C@@H]12 | inactive | inactive | inactive | inactive | inactive | <20% | inactive | inactive | inactive | inactive | inactive | inactive | inactive | inactive | <20 | inactive | inactive | <20 | inactive | <20% | inhibition (INH) (Solanum lycopersicum [6]): <20%; inhibition (Solanum lycopersicum [11]): inactive; inhibition (Triticum aestivum [12]): inactive; inhibition (INH) (Triticum aestivum [19]): <20%; inhibition (Lactuca sativa [20]): inactive; inhibition (Allium cepa [25]): inactive; Activity (Lepidium sativum [26]): inactive; inhibition (Lepidium sativum [27]): inactive; inhibition (Triticum aestivum [28]): inactive; Activity (Triticum aestivum [29]): inactive
3 | C=C1CC[C@H]2C(=C)CC[C@@H](C(=C)CO)[C@H](O)[C@@H]12 | inactive | inactive | inactive | inactive | inactive | 20% | inactive | inactive | inactive | inactive | inactive | <20% | inactive | inactive | <20 | inactive | inactive | <20 | 20% | inactive | inhibition (INH) (Solanum lycopersicum [6]): 20%; inhibition (INH) (Solanum lycopersicum [11]): <20%; inhibition (INH) (Triticum aestivum [12]): 20%; inhibition (Triticum aestivum [19]): inactive; inhibition (Lactuca sativa [20]): inactive; inhibition (Allium cepa [25]): inactive; Activity (Lepidium sativum [26]): inactive; inhibition (Lepidium sativum [27]): inactive; inhibition (INH) (Triticum aestivum [28]): <20%; Activity (Triticum aestivum [29]): <20%
4 | C=C1CC[C@H]2[C@H](C)C(=O)O[C@@H]2[C@@]2(O)C(=C)[C@H](O)C[C@@H]12 | inactive | inactive | inactive | inactive | inactive | inactive | inactive | inactive | <20% | inactive | inactive | inactive | inactive | inactive | 20 | inactive | inactive | 20 | inactive | inactive | inhibition (Solanum lycopersicum [6]): inactive; inhibition (Solanum lycopersicum [11]): inactive; inhibition (Triticum aestivum [12]): inactive; inhibition (Triticum aestivum [19]): inactive; inhibition (INH) (Lactuca sativa [20]): <20%; inhibition (Allium cepa [25]): inactive; Activity (Lepidium sativum [26]): inactive; inhibition (Lepidium sativum [27]): inactive; inhibition (INH) (Triticum aestivum [28]): 20%; Activity (Triticum aestivum [29]): 20%
